The RNAGym collection of RNA variant scans (doi:10.1038/nmeth.2970)

B1: NELF-E aptamer (parent)
chain: CCCAACGACUGCCGAGCGAGAUUACGCUUGAGCGCCCCACUGAGGAUGCCCACGGGCGAUUGGGGCACGG

Variants of: B1
Assay: HiTS-RAP
Conditions: with NELF-E (Drosophila)
Method in brief: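 Kd came from weighted Hill fits to the first binding curve, with intensities normalised to sequencing intensity and averaged per sequence, keeping only fits whose variance was below 1,000,000. That curve was imaged on an Illumina GAIIx flowcell, where sequenced aptamer DNA templates with a T7 promoter and ter site had been transcribed in situ by T7 RNA polymerase and halted by GST-Tus (30 minutes, 37°C). Before each image, clusters equilibrated for 30 minutes at room temperature with NELF-E-mOrange at 0.064 to 1000 nM in HEPES binding buffer.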
In the case of CCCUACGACUGCCGAGCGAGAUUAGGCUUGAGCGCCCCACUGAGGAUGCCCACGGGCGAUUGGGGCACGG [A4U C25G], the Kd is reported as 5.99 nM.
In the case of CCCAACGACUGCCGAGCGAGAUUACGCCUGAGCGCCCCACUGAGGAUGCCCACGGGCGAUUGGGGCACGG [U28C], the Kd is reported as 8.26 nM.
Variant CCCAACGAGUGCCGAGCGAGAUUACGCUGGAGCGCCCCACUGAGGAUGCCCACGGGCGAUUGGGGCACGG [C9G U29G] has a Kd of 5.58 nM.
With CCCAACGACUGCCGAGCGAGAUGACGCUUGAGCGCCCCACUGUGGAUGCCCACGGGCGAUUGGGGCACGG [U23G A43U] the Kd was 85.7 nM.
For CCCAACGACGGCCGAGCGAGAUUACGCUUGAGCGCCCCACUGAGGAUGCCCACGGGCGAUUGGGGUACGG [U10G C66U], the Kd was 4.66 nM.
CCCAACUUCUGCCGAGCGAGAUUACGCUUGAGCGCCCCACUGAGGAUGCCCACGGGCGAUUGGGGCACGG [G7U A8U] gave a Kd of 6.38 nM.
CCCAACGACGGCCGAGCGAGAUUACGCUUGAGCGCCCCACUGAGGAUGUCCACGGGCGAUUGGGGCACGG [U10G C49U] gave a Kd of 18.7 nM.
CCCAUCGACUGCCGAGCGAGAUUACGCUUGAGCGCCCCACUGAGGAGGCCCACGGGCGAUUGGGGCACGG [A5U U47G] was tested, and the Kd was 7.11 nM.
CCCAACGAGUGCCGAGCGAGAUUACGCUUGAGCGCCCCACUGAGGAUGCCCACGGGUGAUUGGGGCACGG [C9G C57U] was tested, and the Kd was 7.56 nM.
For CCCGACGACUGCCGAGUGAGAUUACGCUUGAGCGCCCCACUGAGGAUGCCCACGGGCGAUUGGGGCACGG [A4G C17U], the Kd was 5.09 nM.
Work on CCCAAGGACUGCCGAGCGAGAUAACGCUUGAGCGCCCCACUGAGGAUGCCCACGGGCGAUUGGGGCACGG [C6G U23A] yielded a Kd of 5.12 nM.
With CCCAAGGACUGCCGAGCGAGAUCACGCUUGAGCGCCCCACUGAGGAUGCCCACGGGCGAUUGGGGCACGG [C6G U23C] the Kd was 4.4 nM.
CCCAACGACUGCCGAGCGAGAGUACGCUUGAGCGCCCCACUGUGGAUGCCCACGGGCGAUUGGGGCACGG [U22G A43U] gave a Kd of 56.4 nM.
Work on CCCAUCGACUGCCGAGCGAGAUUGCGCUUGAGCGCCCCACUGAGGAUGCCCACGGGCGAUUGGGGCACGG [A5U A24G] yielded a Kd of 6.39 nM.
Work on CCCAACGACUGCCGAGCGAGAUUACGCUGGAGCGCCCCACUGAGGAUGCCCAGGGGCGAUUGGGGCACGG [U29G C53G] yielded a Kd of 5.71 nM.
For CCCAACGACUGUCGAGCGAGAUUACGCUUGAGCGCCCCGCUGAGGAUGCCCACGGGCGAUUGGGGCACGG [C12U A39G], the Kd was 6.76 nM.
CCCAACGACUGCCGAGCGAGAUUACGCUGGAGCGCCCCACUGAGGAUGCCGACGGGCGAUUGGGGCACGG [U29G C51G] gave a Kd of 4.37 nM.
For CCCAUCGACUGCCGAGCGAGUUUACGCUUGAGCGCCCCACUGAGGAUGCCCACGGGCGAUUGGGGCACGG [A5U A21U], the Kd was 6.61 nM.
For CCCAACGACGGCCGAGCGAGAUUACGCUUGAGCGCCCCACCGAGGAUGCCCACGGGCGAUUGGGGCACGG [U10G U41C], the Kd was 76.2 nM.
Work on CCCAACGACAGCCGAGCGAGAUUACGCUUGAGCGCCCCACUGAGGAUGCCCACGGGCGAUUGGGGCACGG [U10A] yielded a Kd of 4.9 nM.
For CCCAACGACUGCCGGGCGAGAUUACGCUUGAGCGCCCCACGGAGGAUGCCCACGGGCGAUUGGGGCACGG [A15G U41G], the Kd was 5.7 nM.
With CCCAACGAGUGCCGAGCGAGAUUACGCUUGAGCGCCCCACUGAGGUUGCCCACGGGCGAUUGGGGCACGG [C9G A46U] the Kd was 68.3 nM.
CCCAACGACUGCCUAGCGAGAUUACGCUUGAGCUCCCCACUGAGGAUGCCCACGGGCGAUUGGGGCACGG [G14U G34U] gave a Kd of 5.16 nM.
With CCCAAUGACUGCCGAGCGAGAUUACGCUUGAGCGCCCCACAGAGGAUGCCCACGGGCGAUUGGGGCACGG [C6U U41A] the Kd was 82.3 nM.
Work on CCCAACAACUGCGGAGCGAGAUUACGCUUGAGCGCCCCACUGAGGAUGCCCACGGGCGAUUGGGGCACGG [G7A C13G] yielded a Kd of 6.51 nM.
CCCAACGACUGACGAGCGAGAUGACGCUUGAGCGCCCCACUGAGGAUGCCCACGGGCGAUUGGGGCACGG [C12A U23G] showed a Kd of 5.88 nM.
CCCAACGACUGCCAAGCGAGAUUACGCUCGAGCGCCCCACUGAGGAUGCCCACGGGCGAUUGGGGCACGG [G14A U29C] was tested, and the Kd was 4.73 nM.
With CCCAACGAUUGCCGAGCGGGAUUACGCUUGAGCGCCCCACUGAGGAUGCCCACGGGCGAUUGGGGCACGG [C9U A19G] the Kd was 5.01 nM.
In the case of CCCAAGGACUGCCGAGCGAGAUUACGCUUGAGCGCCCCACUGAGGAUGCCCACGGGCUAUUGGGGCACGG [C6G G58U], the Kd is reported as 6.94 nM.
CCCAACGAGUGCCGAGCGAGAUUAUGCUUGAGCGCCCCACUGAGGAUGCCCACGGGCGAUUGGGGCACGG [C9G C25U] was tested, and the Kd was 7.05 nM.
For CCCAACGACUGCCGAGCGAUAUUACGCUUGAGCGCCCCACGGAGGAUGCCCACGGGCGAUUGGGGCACGG [G20U U41G], the Kd was 6.33 nM.
Work on CCCAACGACUGCCGAGCGAGAUUACGCUUGAGCGCCCCACUGAGGAUGCCCACGGGCGAUUGUGGCACGG [G63U] yielded a Kd of 10.3 nM.
CCCAACGACUGCCGAGCGAGAUUACGCUUGAGCGCCCCACUGAGGAUGCCCACGGGCGAUUGGGGUACGG [C66U] was tested, and the Kd was 4.61 nM.
CCCAACGAGUGUCGAGCGAGAUUACGCUUGAGCGCCCCACUGAGGAUGCCCACGGGCGAUUGGGGCACGG [C9G C12U] was tested, and the Kd was 5.9 nM.
Variant CCCAACGAGUGGCGAGCGAGAUUACGCUUGAGCGCCCCACUGAGGAUGCCCACGGGCGAUUGGGGCACGG [C9G C12G] has a Kd of 5.75 nM.
CCCAACGACUGCCGAGCGAGAUGACGCUUAAGCGCCCCACUGAGGAUGCCCACGGGCGAUUGGGGCACGG [U23G G30A] gave a Kd of 4.6 nM.
Variant CCCAACGGCUGCCGAGCGAGAUUACGCUUGAGCGCCCCACGGAGGAUGCCCACGGGCGAUUGGGGCACGG [A8G U41G] has a Kd of 6.37 nM.
With CCCAAGGACUGCCGAGCGAGAUUACGCUUGAGCGCCCCACUGAGGAUGCCCACGGGCGAUUGGGGCGCGG [C6G A67G] the Kd was 6.07 nM.
CCCAACGACGGCCGAGCGGGAUUACGCUUGAGCGCCCCACUGAGGAUGCCCACGGGCGAUUGGGGCACGG [U10G A19G] gave a Kd of 5.12 nM.
